Laboratory results taken from paper PMC3653324 (Translational stroke research, 2012).
Where two headings read alike, the source gives them in different places.

How the values were obtained:
HT22 cells = test: In vitro ischemia assay; type: cell-based; details: Mus musculus, HT-22, read-out: HT22 EC50 (nM)
Method in brief: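 Mouse HT22 hippocampal cells were grown in DMEM with 10 % FCS and seeded at 5×10^3 cells/well. Next day, medium was changed to DMEM with 7.5 % dialyzed FCS, and cells were exposed to 20 µM iodoacetic acid with or without varying test compound concentrations for 2 h. Medium was then replaced with compound-containing medium without IAA for 20 h. Viability was read by MTT (5 µg/ml, 4 h, 37 °C), solubilized in DMF/SDS pH 4.7, A570.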

mouse cortical neurons = test: Cortical neuron glutamate excitotoxicity neuroprotection assay; type: cell-based; details: tested at 0.1 μM
MDR1-MDCK cells = test: BBB penetration; type: in vitro ADME, canine; details: classification from Papp A→B and efflux
Method in brief: (§1)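 MDCK cells transfected with human MDR1 (P-gp) were grown to a confluent monolayer over 4 days. Test compound was added apically, and A→B transport was followed over 60 min; B→A transport was also measured. Compound on each side was quantified by GC/MS. Papp was calculated for both directions, and efflux ratio = Papp B→A/Papp A→B. High BBB potential: Papp A→B ≥3.0×10⁻⁶ cm/s and efflux <3.0.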

P-glycoprotein (MDR1) = test: BBB penetration; type: in vitro ADME, canine; details: dog, MDCK-MDR1
Method in brief: as §1

H4IIE cells [1] = test: CeeTox cell mass; details: 24 hr
H4IIE cells [2] = test: CeeTox analysis composite; type: cell-based, rat; details: H4IIE cells, 24 hr
H4IIE cells [3] = test: CeeTox membrane toxicity; details: 24 hr, α-GST leakage
S. typhimurium TA989 = test: Ames test for mutagenicity, frame-shift strain; type: cell-based; details: first TA98 column; for TA98+S9: with S9, up to 10 μM; for TA98−S9: without S9, up to 10 μM
CYP3A4 = CYP3A4 (Homo sapiens, UniProt P08684); test: Cloe Screen Cytochrome P450 Inhibition assay; type: in vitro ADME
8-Isoprostane (8-ISO) = test: CeeTox lipid peroxidation measured as 8-isoprostane; details: H4IIE cells, 8-ISO score
CYP2C9 = CYP2C9 (Homo sapiens, UniProt P11712); test: Cloe Screen Cytochrome P450 Inhibition assay; type: in vitro ADME
H4IIE cells [4] = test: CeeTox cellular ATP content; details: 24 hr
CYP2C19 = CYP2C19 (Homo sapiens, UniProt P33261); test: Cloe Screen Cytochrome P450 Inhibition assay; type: in vitro ADME
[5] = system: Intracellular glutathione (GSH); test: CeeTox intracellular glutathione; details: H4IIE cells
CYP2D6 = CYP2D6 (Homo sapiens, UniProt P10635); test: Cloe Screen Cytochrome P450 Inhibition assay; type: in vitro ADME
Method in brief: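 Run blinded. […] Metabolite formation was monitored by LC-MS/MS. IC50 was calculated from the decrease in metabolite formation relative to vehicle control. Quinidine served as positive control inhibitor.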

P-glycoprotein (PgP) = test: P-glycoprotein; type: cell-based, rat; details: H4IIE cells, MTT, 24 hr, single exposure concentration (20 or 50 μM), without CSA
H4IIE cells [6] = type: cell-based; details: 24 hr
CYP1A2 = target: T1, CYP1A2 (Homo sapiens, UniProt P05177); test: Cloe Screen Cytochrome P450 Inhibition assay; type: in vitro ADME
T1 sequence (P05177 1-516): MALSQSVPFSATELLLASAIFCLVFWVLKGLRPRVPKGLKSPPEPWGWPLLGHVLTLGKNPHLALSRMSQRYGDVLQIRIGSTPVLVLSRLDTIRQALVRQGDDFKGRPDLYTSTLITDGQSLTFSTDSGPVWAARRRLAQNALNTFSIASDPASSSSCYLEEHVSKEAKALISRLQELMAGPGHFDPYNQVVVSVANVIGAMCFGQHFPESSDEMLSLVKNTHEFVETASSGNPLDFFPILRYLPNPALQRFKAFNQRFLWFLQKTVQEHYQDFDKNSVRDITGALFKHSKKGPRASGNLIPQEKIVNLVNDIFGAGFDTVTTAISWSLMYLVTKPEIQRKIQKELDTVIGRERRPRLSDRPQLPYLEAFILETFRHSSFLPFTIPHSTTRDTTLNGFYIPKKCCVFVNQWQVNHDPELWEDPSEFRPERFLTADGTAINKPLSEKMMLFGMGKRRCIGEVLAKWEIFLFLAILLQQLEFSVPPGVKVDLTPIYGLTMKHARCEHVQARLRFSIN

Caspase 3 = test: CeeTox apoptosis; type: cell-based, rat; details: H4IIE cells

Chain of CYP2C19 (P33261 whole entry): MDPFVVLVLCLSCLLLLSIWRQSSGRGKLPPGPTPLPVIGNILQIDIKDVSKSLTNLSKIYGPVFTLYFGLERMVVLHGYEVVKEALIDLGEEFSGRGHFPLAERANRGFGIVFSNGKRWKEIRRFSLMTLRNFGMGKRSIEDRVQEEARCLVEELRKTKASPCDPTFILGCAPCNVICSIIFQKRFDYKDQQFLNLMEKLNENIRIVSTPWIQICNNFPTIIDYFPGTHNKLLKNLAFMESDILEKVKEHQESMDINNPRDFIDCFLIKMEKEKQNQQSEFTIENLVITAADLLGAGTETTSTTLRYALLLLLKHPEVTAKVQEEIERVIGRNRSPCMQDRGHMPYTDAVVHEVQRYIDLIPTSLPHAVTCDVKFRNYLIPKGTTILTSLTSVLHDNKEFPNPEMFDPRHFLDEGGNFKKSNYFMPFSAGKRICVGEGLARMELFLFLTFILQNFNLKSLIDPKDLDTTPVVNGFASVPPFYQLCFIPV
Chain of CYP2D6 (P10635 whole entry): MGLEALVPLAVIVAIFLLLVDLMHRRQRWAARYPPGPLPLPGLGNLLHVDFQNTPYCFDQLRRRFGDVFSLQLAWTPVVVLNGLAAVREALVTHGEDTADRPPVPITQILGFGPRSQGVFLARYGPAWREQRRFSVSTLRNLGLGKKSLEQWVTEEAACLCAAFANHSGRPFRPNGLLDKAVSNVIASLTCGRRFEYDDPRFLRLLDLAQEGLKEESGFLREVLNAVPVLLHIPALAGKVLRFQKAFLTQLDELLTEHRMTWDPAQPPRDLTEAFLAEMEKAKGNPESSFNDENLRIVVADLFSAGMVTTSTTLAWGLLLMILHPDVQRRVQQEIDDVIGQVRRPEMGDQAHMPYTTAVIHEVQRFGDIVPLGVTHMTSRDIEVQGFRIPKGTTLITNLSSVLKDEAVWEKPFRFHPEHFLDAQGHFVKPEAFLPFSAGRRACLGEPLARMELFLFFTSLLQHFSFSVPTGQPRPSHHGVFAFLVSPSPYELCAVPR
Chain of CYP2C9 (P11712 whole entry): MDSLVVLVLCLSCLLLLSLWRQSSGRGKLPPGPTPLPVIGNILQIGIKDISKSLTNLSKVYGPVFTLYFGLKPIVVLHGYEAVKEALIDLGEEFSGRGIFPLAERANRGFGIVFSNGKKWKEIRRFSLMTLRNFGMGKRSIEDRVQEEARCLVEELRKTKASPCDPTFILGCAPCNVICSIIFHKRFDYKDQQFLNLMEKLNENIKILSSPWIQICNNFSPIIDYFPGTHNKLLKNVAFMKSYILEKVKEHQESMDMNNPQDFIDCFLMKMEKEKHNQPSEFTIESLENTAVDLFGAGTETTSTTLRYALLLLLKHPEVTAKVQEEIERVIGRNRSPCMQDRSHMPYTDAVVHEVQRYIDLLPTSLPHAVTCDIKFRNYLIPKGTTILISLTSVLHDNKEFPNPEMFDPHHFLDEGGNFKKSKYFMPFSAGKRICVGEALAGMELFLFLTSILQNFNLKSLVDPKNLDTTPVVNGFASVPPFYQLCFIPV
Chain of CYP3A4 (P08684 2-503): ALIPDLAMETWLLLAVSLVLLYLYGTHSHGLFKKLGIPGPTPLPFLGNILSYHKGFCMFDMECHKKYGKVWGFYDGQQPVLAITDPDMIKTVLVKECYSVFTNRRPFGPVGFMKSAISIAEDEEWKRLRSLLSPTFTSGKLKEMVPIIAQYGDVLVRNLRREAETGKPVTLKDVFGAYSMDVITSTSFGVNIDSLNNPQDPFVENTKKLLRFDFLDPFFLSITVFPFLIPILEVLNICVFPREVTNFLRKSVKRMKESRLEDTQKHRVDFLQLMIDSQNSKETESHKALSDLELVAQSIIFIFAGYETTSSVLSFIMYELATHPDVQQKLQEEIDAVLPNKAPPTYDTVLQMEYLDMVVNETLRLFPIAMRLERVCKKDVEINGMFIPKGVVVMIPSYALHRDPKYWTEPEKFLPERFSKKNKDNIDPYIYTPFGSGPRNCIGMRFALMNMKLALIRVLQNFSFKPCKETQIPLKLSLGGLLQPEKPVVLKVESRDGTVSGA

Compound	BBB Potential (MDR1-MDCK cells)	Papp A→B at 60 min (P-glycoprotein (MDR1)) [×10⁻⁶ cm/s]	efflux ratio at 60 min (P-glycoprotein (MDR1))	Cell Mass TC50 (H4IIE cells [1]) [µM]	MemTox TC50 (H4IIE cells [3]) [µM]	TA98+S9 (S. typhimurium TA989)	TA98−S9 (S. typhimurium TA989)	Membrane Lipid Peroxidation (8-Isoprostane (8-ISO))	ATP TC50 (H4IIE cells [4]) [µM]	Total GSH TC50 [5] [µM]	% Control(Compound) (P-glycoprotein (PgP)) [% Control]	MTT TC50 (H4IIE cells [6]) [µM]	other results
O=c1c(O)c(-c2ccc(O)c(O)c2)oc2cc(O)ccc12 [Fisetin, 3,3',4',7-tetrahydroxyflavone, reference compound]	low	2.96	0.7	–	–	–	–	–	–	–	–	–	EC50 (HT22 cells): 4000 nM; Neuroprotection of mouse cortical neurons against glutamate (mouse cortical neurons): did not confer neuroprotection
O=c1c(O)c(-c2ccc(O)c(O)c2)oc2c1ccc1ccccc12 [CSMC-6, 3,3',4'-trihydroxy alpha-naphthoflavone]	–	–	–	80	282	Negative (Not mutagenic < 10 μM (NEGATIVE))	Negative (Not mutagenic < 10 μM (NEGATIVE))	0	81	87	68.3	71	minimum TC50 (H4IIE cells [2]; lowest of the CeeTox endpoints): 71 µM; TC50 for all general toxicity measures (range over endpoints) (H4IIE cells [2]; range across CeeTox endpoints): 71 to 282 µM; IC50 (CYP3A4; read-out: CYP3A4 IC50, human liver microsomes, substrate head: Mephenytoin): > 10 µM; IC50 (CYP2C9; read-out: CYP2C9 IC50, human liver microsomes, substrate Tolbutamide): > 10 µM; IC50 (CYP2C19; read-out: CYP2C19 IC50, human liver microsomes, substrate head: Midazolam): > 10 µM; IC50 (CYP2D6; read-out: CYP2D6 IC50, human liver microsomes, substrate DextroM): > 10 µM
CCCc1ccc2oc(-c3ccc(O)c(O)c3)c(O)c(=O)c2c1 [CSMC-13, 6-propyl-3,3',4'-trihydroxy flavone]	low	0.1	1	78	>300	Negative (Not mutagenic < 10 μM (NEGATIVE))	Negative (Not mutagenic < 10 μM (NEGATIVE))	2 (2 = Concentration related increase with maximum values ≥ 15 pg/mL)	58	252	87.9	83	IC50 (CYP3A4): > 10 µM; IC50 (CYP2C9): > 10 µM; IC50 (CYP2C19): > 10 µM; IC50 (CYP1A2): > 25 µM; Caspase 3 Activity (Index/Dose): dose (Caspase 3; dose at which the index was seen): 100; Caspase 3 Activity (Index/Dose): index (Caspase 3; index of RFU): 1 (0–200 = 1); IC50 (CYP2D6): > 10 µM
